Measured values from ChEMBL document CHEMBL4312029, “Structure-activity relationship studies and in vitro and in vivo anticancer activity of novel 3-aroyl-1,4-diarylpyrroles against solid tumors and hematological malignancies” (Eur J Med Chem, 2020).
pIC50: −log10 of the molar value.

Legend:
[1] = Cytotoxicity against IM resistant human LAMA84-r cells assessed as reduction in cell viability incubated for 48 hrs by MTT assay; format: functional, cell-based
Tubulin = test: Inhibition of tubulin polymerization (unknown origin) incubated for 15 mins followed by GTP addition and measured for 20 mins by spectrophotometry; format: protein-complex assay, Homo sapiens
How it was run: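 Tubulin assembly assay with tubulin at 10 µM. IC50 for inhibition of polymerization; run in duplicate or triplicate.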

HT-29 = test: Cytotoxicity against human HT-29 cells assessed as reduction in cell viability incubated for 48 hrs by MTT assay; format: functional, cell-based; settings: for pIC50: HT-29, 48 h
[2] = Cytotoxicity against human SK-N-BE cells assessed as reduction in cell viability incubated for 48 hrs by MTT assay; format: functional, cell-based
How it was run: (§1)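 Increasing concentrations applied to glioblastoma and neuroblastoma lines to give dose-response viability curves; cytotoxic IC50 from triplicate experiments. Incubation 48 h, except U343MG at 72 h.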

T-24 = test: Cytotoxicity against human T24 cells assessed as reduction in cell viability incubated for 48 hrs by MTT assay; format: functional, cell-based; settings: T-24, 48 h
MCF7 = test: Cytotoxicity against human MCF7 cells assessed as reduction in cell growth incubated for 96 hrs by MTT assay; format: functional, cell-based; settings: MCF7, 96 h
How it was run: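 Growth inhibition of human breast carcinoma cells, reported as IC50; run in duplicate or triplicate.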

KBM5 [3] = test: Cytotoxicity against human KBM5 cells expressing IM- sensitive wild type Bcr/Abl assessed as reduction in cell viability incubated for 48 hrs by MTT assay; format: functional, cell-based; settings: KBM5, 48 h
KU812 cell line = test: Cytotoxicity against human KU812 cells expressing IM- sensitive wild type Bcr/Abl assessed as reduction in cell viability incubated for 48 hrs by MTT assay; format: functional, cell-based; settings: KU812, 48 h
U-87 MG = test: Cytotoxicity against human U87MG cells assessed as reduction in cell viability incubated for 48 hrs by MTS assay; format: functional, cell-based, U-87MG ATCC; settings: for inhibition: U-87MG ATCC; how it was run: as §1
T98G = test: Cytotoxicity against human T98G cells assessed as reduction in cell viability incubated for 48 hrs by MTS assay; format: functional, cell-based; how it was run: as §1
SW480 = test: Cytotoxicity against human SW480 cells assessed as reduction in cell viability incubated for 48 hrs by MTT assay; format: functional, cell-based; settings: for pIC50: SW480, 48 h
HCT-116 = test: Cytotoxicity against human HCT116 cells assessed as reduction in cell viability incubated for 48 hrs by MTT assay; format: functional, cell-based; settings: for pIC50: HCT-116, 48 h
Tubulin (Homo sapiens) = Tubulin (Homo sapiens) (UniProt P68371+Q9H4B7+P0DPH7+P68366+Q13509+Q71U36+P04350+Q3ZCM7+P07437+P68363+Q9BQE3+Q6PEY2+Q13885+Q9BVA1+Q9BUF5); test: Inhibition of [3H]colchicine binding to tubulin (unknown origin) at 5 uM incubated for 10 mins by DEAE-cellulose filter method relative to control; format: protein-complex assay
[4] = Cytotoxicity against human LAMA84-s cells expressing IM-sensitive wild type Bcr/Abl assessed as reduction in cell viability incubated for 48 hrs by MTT assay; format: functional, cell-based
PBMC = test: Cytotoxicity against human PBMC assessed as cell viability by MTT assay; format: cell-based
SW-620 = test: Cytotoxicity against human SW620 cells assessed as reduction in cell viability incubated for 48 hrs by MTT assay; format: functional, cell-based; settings: for pIC50: SW-620, 48 h
[5] = Cytotoxicity against human SK-N-BE(2)C cells assessed as reduction in cell viability incubated for 48 hrs by MTT assay; format: functional, cell-based; how it was run: as §1
[6] = (§2) Cytotoxicity against human U343MG cells assessed as reduction in cell viability incubated for 72 hrs by MTS assay; format: functional, cell-based; settings: U-343MG; how it was run: as §1
Homo sapiens = organism: Homo sapiens; test: as §2; format: functional, cell-based; how it was run: as §1
KBM5 [7] = test: Cytotoxicity against human KBM5 cells expressing IM-resistant Bcr/Abl T315I mutant assessed as reduction in cell viability incubated for 48 hrs by MTT assay; format: functional, cell-based; settings: KBM5, 48 h

Row | pIC50 (Tubulin) | inhibition (Tubulin (Homo sapiens)) [%] | SMILES | pIC50 [1] | inhibition (HT-29) | pIC50 (HT-29) | pIC50 [2] | pIC50 (T-24) | pIC50 (MCF7) | pIC50 (KBM5 [3]) | pIC50 (KU812 cell line) | Emax (U-87 MG) [%] | pIC50 (U-87 MG) | inhibition (U-87 MG) | Emax (T98G) [%] | pIC50 (T98G) | inhibition (T98G) | inhibition (SW480) | pIC50 (SW480) | inhibition (HCT-116) | pIC50 (HCT-116) | other results
1 | 6.30 | 90 | COc1cc(C(=O)c2cn(-c3ccc(F)cc3)cc2-c2ccc(N)cc2)cc(OC)c1OC | 7.66 | Dose-dependent effect | 7.46 | 6.54 | 7.32 | 7.92 | 7.60 | 7.74 | 32 | 7.34 | Dose-dependent effect | 31 | 7.66 | Dose-dependent effect | Dose-dependent effect | 6.78 | Dose-dependent effect | 7.44 | pIC50 [4]: 7.70; Activity (PBMC): Non-Toxic; inhibition (SW-620): Dose-dependent effect; pIC50 (SW-620): 7.33; pIC50 [5]: 6.75; Emax [6]: 37.1%; pIC50 [6]: 7.70; inhibition (Homo sapiens): Dose-dependent effect; pIC50 (KBM5 [7]): 7.59
2 | 6.15 | 82 | COc1cc(C(=O)c2cn(-c3cccc(N)c3)cc2-c2ccccc2[N+](=O)[O-])cc(OC)c1OC | 7.70 | Dose-dependent effect | 7.29 | 6.51 | 7.92 | 7.85 | 7.82 | 7.80 | 32.4 | 7.52 | Dose-dependent effect | 26.7 | 7.46 | Dose-dependent effect | Dose-dependent effect | 6.79 | Dose-dependent effect | 7.36 | pIC50 [4]: 7.74; Activity (PBMC): Non-Toxic; inhibition (SW-620): Dose-dependent effect; pIC50 (SW-620): 7.42; pIC50 [5]: 6.88; Emax [6]: 35.3%; pIC50 [6]: 7.52; inhibition (Homo sapiens): Dose-dependent effect; pIC50 (KBM5 [7]): 7.68
